An excerpt weighted towards active compounds, which were near 0.89% of everything screened.
V-ATPase pHluor: alters yeast V-ATPase proton transport; S. cerevisiae, pHLuorin cytosolic pH fluorescence; response, % at 10 µM; 0.37% of 350,000 active; AID 504577; in the data active = response mostly above about 7.3%, no sharp cut-off; inactive = mostly below about 5.4%; note: actives read high
T cell HTS: T cell immune modulation candidate. response (vesicle binding), % at 7 µM. 0.068% of 330,000 active. 2C CD8+ T cell-vesicle binding, flow cytometry; stronger effect = lower value;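 active = response, share of CD8 T cells binding vesicles, and their 90th percentile fluorescence all below set limits, cut at about 80% in these data, passing the limit was not always enough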;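 note: values below 100% mean blocked vesicle binding to the CD8+ T cells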
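Test system: purified 2C TCR transgenic mouse naive CD8+ T cells. Probe or stimulus: QL9-peptide-loaded Drosophila micro-vesicles bearing Ld, ICAM-1 and B7-1. Incubation: binding step 1.5 h, 37 °C, antibody labelling 20 min, ice. Measured by: flow cytometry of vesicle-bound cells.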
MIN6 prolif: inducers of beta-cell replication in MIN6 cells; MIN6 cells proliferation, ATPlite luminescence, 48 h; cells starved in 0.2% serum; 100% = growth in 10% serum; proliferation, % at 10 µM; AID 2380; 0.29% of 330,000 active;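 active = compounds whose signal lies at least 3.5 SD above the mean of all wells on their plate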;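 note: 0% = DMSO-treated cells in low-serum medium and 100% = 10% serum control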
Arr AP2 block: blocks beta-arrestin peptide binding to AP2 adaptin; FITC-arrestin peptide / GST-AP2 beads, flow cytometry; AP2 beta2 appendage carries R879A mutation; inhibition, % at 10 µM; 0.31% of 340,000 active;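 active = inhibition above a set limit, near 3 SD of compounds lacking own fluorescence, cut at about 54% in these data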;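 note: plate controls were DMSO wells for no effect and 5 µM unlabelled arrestin peptide for full effect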
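Measured by: flow cytometry, FL1 (488/535 nm); Material: AP2 appendage R879A on GSH beads; Evaluation: percent response; Timing: pre-incubation 12 min, peptide binding 1 h, room temperature; Also added: 50 nM FITC-arrestin peptide; Medium: PBS with 0.05% Tween 20 and 0.1% BSA.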
NTR1 agonist: activates human neurotensin receptor 1 | NTR1-U2OS beta-arrestin-GFP spot imaging, agonist mode | activation, % at 20 µM | 0.17% of 330,000 active;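 active = activation at or above 40% of the spot to cytoplasm intensity ratio, with at least 20 cells analyzed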;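 note: 0% = DMSO without peptide and 100% = 100 nM NTR1 peptide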
Target sequence (P30989 whole entry, looked up): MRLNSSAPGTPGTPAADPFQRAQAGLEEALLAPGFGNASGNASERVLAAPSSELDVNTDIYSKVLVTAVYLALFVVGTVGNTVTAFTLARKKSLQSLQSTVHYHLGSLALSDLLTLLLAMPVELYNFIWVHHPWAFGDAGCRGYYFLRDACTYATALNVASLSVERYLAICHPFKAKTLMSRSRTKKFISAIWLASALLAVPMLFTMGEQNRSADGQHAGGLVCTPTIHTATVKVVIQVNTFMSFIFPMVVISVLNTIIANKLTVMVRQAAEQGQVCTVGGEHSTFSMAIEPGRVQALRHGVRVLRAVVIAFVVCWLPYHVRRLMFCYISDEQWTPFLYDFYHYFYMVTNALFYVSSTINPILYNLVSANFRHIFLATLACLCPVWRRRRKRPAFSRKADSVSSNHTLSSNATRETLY
Xi reactivation: reactivates the inactive X chromosome in mouse fibroblasts; XiGFP mouse fibroblasts, % GFP-positive cells imaging, 3 d; cells co-treated with 5-aza-dC sensitizer; scaled so ellipticine positive control = 100%; activation, % at 7.58 µM; 0.055% of 360,000 active; AID 743238;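 active = mean normalized replicate activation at least 10% and every replicate at or above 10%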;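 note: 0% = median of on-plate neutral control wells and 100% = ellipticine 6 µM median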
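System: 68-5-11 XiGFP fibroblast line | Buffer or medium: DMEM containing 5-aza-dC | Compound: Single point | Times: Compounds 3 days, fix/stain 15 min at room temperature | Benchmarks: Positive control ellipticine, 6 µM final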
Arr-AP2 CP1: blocks beta-arrestin peptide binding to human AP2 | shares compounds with Arr AP2 block | GST-AP2 beads, FITC arrestin peptide binding, flow cytometry; GST-fused beta2-adaptin appendage, R879A mutant | inhibition, % at 10 µM | 2% of 1,300 active;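 active = inhibition above a set limit, roughly 3 SD of non-fluorescent compound noise, cut at about 38% in these data; inactive = inhibition at or below that limit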;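 note: loss of bead fluorescence from 50 nM FITC arrestin peptide bound to appendage; 0% = negative control wells and 100% = excess unlabelled arrestin peptide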
GST GSH counter: disrupts GST binding to glutathione beads, arrestin-AP2 artifact. shares compounds with Arr AP2 block. GST-fluorescein binding to GSH beads, fluorescence, counter-screen. inhibition, % at 10 µM. 2% of 1,300 active. AID 588338;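 active = inhibition above 50%, about 3 SD of the inhibition seen with non-fluorescent compounds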;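 note: fluorescein maleimide labelled GST captured on 4 micron glutathione beads; higher means more loss of bead fluorescence from quenching or blocked binding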
* = called active by the depositor.

Cc1ccccc1CN1CCN(CC2CC2)CC1CCO (centres undefined) was read as V-ATPase pHluor 2, T cell HTS 189, MIN6 prolif -4, Arr AP2 block 57*, NTR1 agonist -1, Xi reactivation 0, Arr-AP2 CP1 4 and GST GSH counter -4.
C/C(=N\NC(=O)Nc1ccccc1)c1ccc2ccccc2c1 was read as V-ATPase pHluor 4, T cell HTS 447, MIN6 prolif -1, Arr AP2 block 93*, NTR1 agonist 11, Xi reactivation 0, Arr-AP2 CP1 -6 and GST GSH counter -1.
For COc1ccc(NC(=O)N(C)C[C@H]2Oc3c(NC(=O)Nc4ccc(C(F)(F)F)cc4)cccc3C(=O)N([C@@H](C)CO)C[C@H]2C)cc1 the results were Xi reactivation 0.
Screening COc1ccc(C(=O)OCC(=O)c2c(N)n(C)c(=O)n(C)c2=O)c(OC)c1OC returned V-ATPase pHluor 1, T cell HTS 591, MIN6 prolif -2, Arr AP2 block 20, NTR1 agonist 0, Xi reactivation 0, Arr-AP2 CP1 0 and GST GSH counter -2.
Screening Nc1ccc2c(C(F)(F)F)cc(C(F)(F)F)nc2n1 returned V-ATPase pHluor 1, T cell HTS 178, MIN6 prolif -2, Arr AP2 block 56*, NTR1 agonist 0, Xi reactivation 0, Arr-AP2 CP1 -3 and GST GSH counter -6.
CCS(=O)(=O)Nc1cccc(C2=NN(C(C)=O)C(c3cccs3)C2)c1 (centres undefined) was read as V-ATPase pHluor 1, T cell HTS 165, MIN6 prolif -2, Arr AP2 block 54*, NTR1 agonist 0, Xi reactivation 0, Arr-AP2 CP1 -4 and GST GSH counter -10.
For COc1ccc(Br)cc1CNC(=O)CCNC(=O)Cn1ccc2ccccc2c1=O the results were V-ATPase pHluor -2, T cell HTS 171, MIN6 prolif -1, Arr AP2 block 57*, NTR1 agonist 2, Xi reactivation 0, Arr-AP2 CP1 1 and GST GSH counter 0.
`CO[C@@H]1CN(C)C(=O)c2ccc(NC(=O)C3CC3)cc2OC[C@H](C)N(C(=O)c2cnccn2)C[C@H]1C` gave Xi reactivation 0.
Screening O=C1CN(C(=O)/C=C/c2ccccc2)CCN1 returned V-ATPase pHluor -2, T cell HTS 184, MIN6 prolif 7, Arr AP2 block 57*, NTR1 agonist -1, Xi reactivation 0, Arr-AP2 CP1 -12 and GST GSH counter -15.
Screening C[C@H](NC(=O)C[C@H]1CC[C@H](NC(=O)Nc2ccc3c(c2)OCO3)[C@H](CO)O1)c1ccccc1 returned Xi reactivation 1.
Cc1nnc(SCCn2c(Br)nc3c2c(=O)[nH]c(=O)n3C)s1 was read as V-ATPase pHluor -2, T cell HTS 142, MIN6 prolif -1, Arr AP2 block 95*, NTR1 agonist 3, Arr-AP2 CP1 -10 and GST GSH counter -3.
CCOc1ccc(/C=C2\CCC(C3CCCC3)C2=O)cc1OC (centres undefined) was read as V-ATPase pHluor -2, T cell HTS 184, MIN6 prolif -1, Arr AP2 block 59*, NTR1 agonist 3, Xi reactivation 0, Arr-AP2 CP1 12 and GST GSH counter -3.
CC(C)(C)S(=O)(=O)/C(C#N)=N/Nc1ccc(Cl)cc1 was read as V-ATPase pHluor 3, T cell HTS 428, MIN6 prolif -4, Arr AP2 block 57*, NTR1 agonist 5, Xi reactivation 0, Arr-AP2 CP1 -4 and GST GSH counter -2.

Assay outcomes as filed in PubChem BioAssay.
